ChEMBL document CHEMBL1134377, “New synthesis of benzo-delta-carbolines, cryptolepines, and their salts: in vitro cytotoxic, antiplasmodial, and antitrypanosomal activities of delta-carbolines, benzo-delta-carbolines, and cryptolepines” (J Med Chem, 2001)
Counter-ions that a name gives are not always drawn.

Key:
Trypanosoma cruzi [1] = test: Antitrypanosomal activity against Trypanosoma cruzi amastigotes; assay type: functional, organism-based
Trypanosoma cruzi [2] = test: Antitrypanosomal activity against Trypanosoma cruzi epimastigotes; assay type: functional, organism-based
[3] = In vitro cell survival assay on cancer KB cell lines; assay type: functional, cell-based, Homo sapiens
Procedure, shortened: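 KB oral epidermoid carcinoma cells in MEM with 10% FCS, 25 000 cells/well; serial dilutions (DMSO or water) added at plating; 3 days at 37 °C, 5% CO2; viability by neutral red uptake 8-16 h, SDS lysis, absorbance 540 nm.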

Plasmodium falciparum [4] = test: Selectivity index against Plasmodium falciparum; assay type: functional
Trypanosoma cruzi [5] = test: Index of selectivity was determined in Trypanosoma cruzi; assay type: functional
Procedure, shortened: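 Ratio of IC50 on L6 cells to IC50 on intracellular amastigote proliferation of T. cruzi.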

L6 = test: In vitro cytotoxicity against L6 cells; assay type: functional, cell-based, Rattus norvegicus
Plasmodium falciparum [6] = test: Antiplasmodial activity against chloroquine-resistant Plasmodium falciparum K1; assay type: functional, organism-based
Procedure, shortened: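 K1 strain kept in continuous culture on human erythrocytes. Asynchronous cultures (1% parasitemia, 1% final hematocrit) exposed to serial dilutions of drug (DMSO stocks; final DMSO ≤0.2%) for 24 h at 37 °C. 0.5 µCi [3H]hypoxanthine per well was then added for a further 24 h. Inhibition is incorporation versus untreated controls on the same plate. IC50 taken from concentration-response curves, mean ± SD of several independent experiments.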

Trypanosoma cruzi [7] = test: Antitrypanosomal activity against (Trypanosoma cruzi) trypomastigotes (concentration of compound tested on trypomastigote motility); assay type: functional, organism-based
Procedure, shortened: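 Tulahuen LacZ clone 4 trypomastigotes harvested from infected murine L6 muscle cell cultures; 2-fold drug dilutions from 200 to 1.5 µM, 48 h; motility scored by microscopy; value is concentration with no detectable motility effect, mean of 2 independent experiments.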

[8] = In vitro cytotoxicity against L6 cells

| Compound | IC50 (Trypanosoma cruzi [1]; Trypanosoma cruzi) [µM] | IC50 (Trypanosoma cruzi [2]; Trypanosoma cruzi) [µM] | IC50 ([3]; kb) [µM] | IS (Plasmodium falciparum [4]) | IS (Trypanosoma cruzi [5]) | IC50 (L6; Rattus norvegicus, L6) [µM] | IC50 (Plasmodium falciparum [6]; Plasmodium falciparum) [µM] | IC50 (Trypanosoma cruzi [7]; Trypanosoma cruzi) [µM] | IC50 ([3]; Homo sapiens, KB) [µM] | IC50 (Trypanosoma cruzi [1]) [µM] | IC50 (Trypanosoma cruzi [2]) [µM] | IC50 (L6; l6) [µM] | IC50 (Plasmodium falciparum [6]) [µM] | IC50 (Trypanosoma cruzi [7]) [µM] | IC50 [8] [µM] |
| --- | --- | --- | --- | --- | --- | --- | --- | --- | --- | --- | --- | --- | --- | --- | --- |
| Cc1c2ccccc2[n+](C)c2c1[nH]c1ccccc12.O=S(=O)([O-])C(F)(F)F | 0.074 | 0.3 | 0.57 | 22.5 | 18.9 | 1.4 | 0.062 | 12.5 | – | – | – | – | – | – | – |
| CCc1c2ccccc2[n+](C)c2c1[nH]c1ccccc12 | – | – | – | – | – | – | – | – | 1.5 | – | – | – | – | – | – |
| C[n+]1cccc2[nH]c3ccccc3c21.O=S(=O)([O-])C(F)(F)F | – | – | – | >100 | >1 | – | – | – | – | 199 | > 300 | > 150 | 1.5 | 100 | – |
| Cc1c2nc3ccccc3c-2[nH]c2ccccc12 | 4.7 | 3.9 | – | 0.25 | 4 | 18.9 | 74.6 | 25 | 40 | – | – | – | – | – | – |
| c1ccc2nc3c(cc2c1)[nH]c1ccccc13 [QUINDOLINE] | 14.2 | 8.7 | – | 1.3 | 3.4 | 48.6 | 36.2 | 50 | 45 | – | – | – | – | – | – |
| c1csc(-c2ccnc3c2[nH]c2ccccc23)c1 | 1.8 | 11.2 | – | 0.12 | 1 | 1.8 | 14.8 | 200 | – | – | – | – | – | – | – |
| CC(C)c1c2ccccc2[n+](C)c2c1[nH]c1ccccc12.O=S(=O)([O-])C(F)(F)F | 3.3 | 0.73 | 6.4 | 12.6 | 4.6 | 15.1 | 1.3 | 12.5 | – | – | – | – | – | – | – |
| c1csc(-c2cnc3c(c2)[nH]c2ccccc23)c1 | 8.4 | 6.8 | – | 3.2 | 6.4 | 54 | 16.8 | 200 | – | – | – | – | – | – | – |
| Cc1cc[nH]c2c3ccccc3nc1-2 | 10.4 | 6.6 | – | 1.8 | 7.9 | 82.4 | 45.6 | 100 | – | – | – | – | – | – | – |
| C[n+]1c2ccccc2cc2[n-]c3ccccc3c21 [CRYPTOLEPINE HYDROCHLORIDE] | – | – | 1.75 | – | – | – | – | – | – | – | – | – | – | – | – |
| C[n+]1c2ccccc2cc2[nH]c3ccccc3c21.O=S(=O)([O-])C(F)(F)F | 0.125 | 1.3 | – | 24.5 | 64.8 | 8.1 | 0.33 | 50 | – | – | – | – | – | – | – |
| C[n+]1c2ccccc2c(-c2ccccc2)c2[nH]c3ccccc3c21.O=S(=O)([O-])C(F)(F)F | 0.88 | 0.54 | – | 6.2 | 7.7 | 6.8 | 1.1 | 12.5 | – | – | – | – | – | – | – |
| C[n+]1c2ccccc2cc2[n-]c3ccccc3c21 [CRYPTOLEPINE] | – | – | – | – | – | – | – | – | 1.5 | – | – | – | – | – | – |
| c1ccc(-c2c3nc4ccccc4c-3[nH]c3ccccc23)cc1 | – | – | – | – | – | – | – | – | > 100 | – | – | – | – | – | – |
| Cn1cccc2nc3ccccc3c1-2 | 258 | > 550 | – | >100 | >1 | > 220 | 2.2 | 200 | – | – | – | – | – | – | – |
| c1ccc(-c2c[nH]c3c4ccccc4nc-3c2)nc1 | 20.8 | 49.8 | – | 9.2 | 9.8 | 204 | 22.1 | 50 | – | – | – | – | – | – | – |
| Oc1ccc2[nH]c3cccnc3c2c1 | 122 | 129 | – | 4.2 | 1.9 | 235 | 56.5 | 200 | – | – | – | – | – | – | – |
| Clc1c2nc3ccccc3c-2[nH]c2ccccc12 | 6.7 | 6.3 | – | 1.7 | 6.4 | – | 74.6 | 50 | – | – | – | – | – | – | 43.2 |
| CCc1cc[nH]c2c3ccccc3nc1-2 | 12.2 | 21.4 | – | 0.7 | 3.7 | 44.9 | 66.8 | 50 | – | – | – | – | – | – | – |
| C[n+]1cccc2[nH]c3ccccc3c21.[Cl-] | 192 | 428 | – | > 138 | >1 | > 230 | 1.6 | 200 | – | – | – | – | – | – | – |

| Compound | IC50 (Trypanosoma cruzi [1]; Trypanosoma cruzi) [µM] | IC50 (Trypanosoma cruzi [2]; Trypanosoma cruzi) [µM] | IC50 ([3]; kb) [µM] | IS (Plasmodium falciparum [4]) | IS (Trypanosoma cruzi [5]) | IC50 (L6; Rattus norvegicus, L6) [µM] | IC50 (Plasmodium falciparum [6]; Plasmodium falciparum) [µM] | IC50 (Trypanosoma cruzi [7]; Trypanosoma cruzi) [µM] | IC50 ([3]; Homo sapiens, KB) [µM] | IC50 (Trypanosoma cruzi [1]) [µM] | IC50 (Trypanosoma cruzi [2]) [µM] | IC50 (L6; l6) [µM] | IC50 (Plasmodium falciparum [6]) [µM] | IC50 (Trypanosoma cruzi [7]) [µM] | IC50 [8] [µM] |
| --- | --- | --- | --- | --- | --- | --- | --- | --- | --- | --- | --- | --- | --- | --- | --- |
| c1ccc(-c2cc[nH]c3c4ccccc4nc2-3)cc1 | 11.9 | 11.1 | – | 0.4 | 1.2 | 14.3 | 38.5 | 25 | – | – | – | – | – | – | – |
| Cn1c2c3ccccc3nc-2c(-c2ccccc2)c2ccccc21 | 0.34 | 0.23 | – | 5.5 | 16.6 | 5.5 | 1.1 | 1.5 | 0.75 | – | – | – | – | – | – |
| c1ccc(-c2c[nH]c3c4ccccc4nc-3c2-c2ccccc2)cc1 | 108 | > 312 | – | >0.6 | >1.5 | > 156 | 259 | 100 | – | – | – | – | – | – | – |
| Cc1c2nc3ccccc3c-2n(C)c2ccccc12 | – | – | – | 41.9 | – | 3.7 | 0.101 | – | 0.53 | – | – | – | – | – | – |
| Cc1c2ccccc2[n+](C)c2c1[nH]c1ccccc12 | – | – | – | – | – | – | – | – | 0.42 | – | – | – | – | – | – |
| CCc1c2nc3ccccc3c-2n(C)c2ccccc12 | 0.18 | 3.2 | – | 5.5 | 33 | 5.9 | 1.1 | 6.25 | 0.7 | – | – | – | – | – | – |
| c1ccc2c(c1)[nH]c1cccnc12 | 23.5 | 23.2 | – | 2.2 | 9.7 | 229 | 104 | 100 | – | – | – | – | – | – | – |
| c1ccc(-c2c[nH]c3c4ccccc4nc-3c2)cc1 | 8.6 | – | – | 0.3 | 4.3 | 37.2 | 129 | 200 | – | – | – | – | – | – | – |
| Nc1ccccc1-c1cc[nH]c2c3ccccc3nc1-2 | 18.9 | 34.4 | – | 0.7 | 0.9 | 16.2 | 23.9 | 50 | – | – | – | – | – | – | – |
| c1ccc2nc(-c3cc[nH]c4c5ccccc5nc3-4)ccc2c1 | 6.4 | 26.4 | – | 2.6 | 6.5 | 41.6 | 16.3 | 100 | – | – | – | – | – | – | – |
| CC(C)c1c2nc3ccccc3c-2[nH]c2ccccc12 | – | – | – | – | – | – | – | – | 57 | – | – | – | – | – | – |
| Cc1c(-c2ccccc2)c[nH]c2c3ccccc3nc1-2 | 1.9 | 2.3 | – | 0.9 | 11.2 | 21.3 | 23.6 | 6.25 | – | – | – | – | – | – | – |
| O=C(c1c2nc3ccccc3c-2[nH]c2ccccc12)c1c2nc3ccccc3c-2[nH]c2ccccc12 | 5.7 | > 200 | – | 2.4 | 2.7 | 15.2 | 6.4 | 100 | – | – | – | – | – | – | – |
| Nc1ccccc1-c1c[nH]c2c3ccccc3nc-2c1 | 11.2 | 10.4 | – | 0.5 | 1.3 | 14.3 | 29.3 | 50 | – | – | – | – | – | – | – |
| CCc1c2nc3ccccc3c-2[nH]c2ccccc12 | 5.7 | 2.8 | – | 0.7 | 3.8 | 21.5 | 30.9 | 6.25 | 40 | – | – | – | – | – | – |
| CC(C)c1c2nc3ccccc3c-2n(C)c2ccccc12 | – | – | – | 10.6 | – | 23.8 | 2.2 | – | 6.5 | – | – | – | – | – | – |
| c1ccc2nc(-c3c[nH]c4c5ccccc5nc-4c3)ccc2c1 | 3.3 | 18.6 | – | 1.6 | 6.9 | 22.7 | 14.2 | – | – | – | – | – | – | – | – |
| CC(C)c1c2ccccc2[n+](C)c2c1[nH]c1ccccc12 | – | – | – | – | – | – | – | – | 9.25 | – | – | – | – | – | – |
| c1ccc(-c2cc[nH]c3c4ccccc4nc2-3)nc1 | 18.8 | 58.4 | – | 2.3 | 4 | 75.1 | 33.1 | 25 | – | – | – | – | – | – | – |
| CCc1c2ccccc2[n+](C)c2c1[nH]c1ccccc12.O=S(=O)([O-])C(F)(F)F | 0.39 | 0.34 | – | 14.1 | 17.4 | 6.8 | 0.48 | 50 | – | – | – | – | – | – | – |
